Here are results for 167 variants from the RNAGym collection of RNA variant scans (doi:10.1126/science.aae0568).

B1: tRNA (parent)
chain: GUUCCGUUGGCGUAAUGGUAACGCGUCUCCCUCCUAAGGAGAAGACUGCGGGUUCGAGUCCCGUACGGAACG

Variants at the floor of the assay were thinned out. Some results are limits rather than exact numbers.

The data set covers variants of B1. Kind of data set: yeast fitness relative to wild type (ratio to wild type); higher = fitter; tRNA-Arg(CCU), competitive growth, 37 C, YPD. In short, it runs like this: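 Amplicons of the tRNA-Arg(CCU) gene were sequenced, 100-nucleotide paired-end, from the start population and from each end population of a pooled yeast competition. The competition, in six parallel replicates, lasted 24 hours in YPD at 37°C. Fitness relative to wild type was calculated from changes in genotype frequencies. Genotypes had to have ≥ 100 starting reads, and estimates < 0.5 were set to 0.5.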
Take A14G C34A A69C: the yeast fitness is 0.605.

Take C31G C34U G56A G58C: the yeast fitness is at most 0.5.

As for A45G C46U G50C, the yeast fitness was at most 0.5.

In the case of G51A A65G, the yeast fitness is 0.852.

For the variant C4A A69C, the yeast fitness amounted to 0.863.

For C5A G17A A42G G56A, the yeast fitness was at most 0.5.

As to G44A C60U, the yeast fitness is 0.798.

As for A15G C30U, the yeast fitness is 0.894.

In the case of G12C G25A G41C, the yeast fitness was found to be 0.591.

Take G6A G17C G18C A45G: the yeast fitness is at most 0.5.

Consider A45C A57C G68C, for which the yeast fitness was determined as 0.517.

In the case of G10C A15U A37U A45C U47C G52C, the yeast fitness is at most 0.5.

In the case of G23A C29G A65G, the yeast fitness was at most 0.5.

C27U A37C A40U A43U: the yeast fitness is 0.541.

Consider A36U U59G A65U, for which the yeast fitness is at most 0.5.

As for C34A C49U G50C G58A, the yeast fitness was 0.869.

Consider A14U U26C A42U C49U, for which the yeast fitness worked out at 0.536.

For the variant C27G G52C, the yeast fitness came out at 0.549.

Consider C4U C5G A20G C29U G48C G63C, for which the yeast fitness is at most 0.5.

In the case of C24U C31A C34U, the yeast fitness is at most 0.5.

For the variant A21C C27U A45G, the yeast fitness stood at 0.584.

As for U8A A15C A21U, the yeast fitness was at most 0.5.

As for A21U G41A A42C U59C A69U, the yeast fitness is at most 0.5.

For the variant A14U C22G A43U A57C G63C C66U, the yeast fitness was at most 0.5.

With A36C A57G, the yeast fitness worked out at 0.642.

For G6A U26A A37C A57U, the yeast fitness was at most 0.5.

As to C11G C31G C55A, the yeast fitness is 0.618.

Turning to A14G C22U C33G, the yeast fitness is at most 0.5.

G10A A37U G39A A57U: the yeast fitness is at most 0.5.

Take G6C C31G C46A G63C A65U: the yeast fitness was at most 0.5.

Regarding U3A A21C A36U G58A, the yeast fitness is at most 0.5.

On to C30U U47C A65G, for which the yeast fitness was at most 0.5.

On to A20U C61G A65U, for which the yeast fitness is at most 0.5.

Consider C4U C5U G18A G25A C33U G48A G52A A69U, for which the yeast fitness was at most 0.5.

For C5A C31A C46G, the yeast fitness was at most 0.5.

With G41A U47C U53A, the yeast fitness is at most 0.5.

As for C4A A20G C24A G52C U54A, the yeast fitness is at most 0.5.

U19A C24A C30G C34U G51A G52C C66U: the yeast fitness is at most 0.5.

Turning to A21G C33U G44C A70C, the yeast fitness is at most 0.5.

Regarding A20G A21C C30A G41C, the yeast fitness amounted to 0.581.

For U8C C11A U19G A36G U54C A69C, the yeast fitness is at most 0.5.

Take U19A A37G A65G: the yeast fitness came out at 0.707.

As to A15C C22G, the yeast fitness was found to be 0.658.

With C22A A69U, the yeast fitness is 0.843.

As for C30G C49A G68A, the yeast fitness was at most 0.5.

G12C U53C C60G G63U: the yeast fitness was determined as 0.691.

For the variant C5G A15G A36G A45C G50U, the yeast fitness was at most 0.5.

For the variant A20C A65C C66U, the yeast fitness stood at 0.619.

For G38C U47C, the yeast fitness is 0.757.

Consider C11U A43C G48C U64C, for which the yeast fitness is at most 0.5.

As for G9A U64C, the yeast fitness was 0.985.

As to C11G U32G C33U A37U A65G, the yeast fitness was found to be 0.627.

On to C5G G23A A69C, for which the yeast fitness was at most 0.5.

In the case of U2G C27G G52C, the yeast fitness is at most 0.5.

As for U3C C24U C62U, the yeast fitness came to 0.725.

Take C5U C33A G39C G51C C62U A69C: the yeast fitness turned out to be 0.543.

Take C33G C34U U53C C61U: the yeast fitness is at most 0.5.

For U8G C24G G41A C49U, the yeast fitness was at most 0.5.

As to C5G A14C C30U C49U C61A, the yeast fitness was at most 0.5.

Regarding U3A A15U U28G C55A A70U, the yeast fitness was found to be 0.779.

As for C31G A40U A45C, the yeast fitness was 0.533.

With C11G A37C C66G G68U, the yeast fitness is at most 0.5.

Take G6A G41A: the yeast fitness was found to be 0.822.

Consider U19A C27U G44C G48C C66U, for which the yeast fitness was at most 0.5.

As to U8C G10A U16A A65G, the yeast fitness is 0.605.

With C27G U47G C49U C66U, the yeast fitness was 0.584.

With U2G G48A G58C C61A, the yeast fitness was at most 0.5.

Turning to G10A A21G C24A C66U, the yeast fitness was at most 0.5.

G51C U59C: the yeast fitness is 0.523.

Consider G25C A42G A45C U47C C62U, for which the yeast fitness is at most 0.5.

For C5U G25C C49A G56C C62G, the yeast fitness is at most 0.5.

As to C11A A14U U59C C62U, the yeast fitness is at most 0.5.

For the variant G9U G68C, the yeast fitness stood at 0.77.

In the case of G41C A42U U64C, the yeast fitness is 0.82.

Turning to G41C A69C, the yeast fitness was found to be 0.858.

Take G17C A42U A70G: the yeast fitness amounted to 0.653.

Consider U8C G10A A40G G67A, for which the yeast fitness was determined as 0.593.

Turning to A14G G39C, the yeast fitness stood at 0.678.

On to G9C U32C A36G, for which the yeast fitness was at most 0.5.

On to C30G C49A U53C C66G, for which the yeast fitness worked out at 0.513.

On to C29G C49G, for which the yeast fitness came to 0.563.

As to U3G A14C A42U G44C, the yeast fitness is 0.578.

In the case of U8G C27U C31U C33A G67C, the yeast fitness was at most 0.5.

On to G6C C31U U35A C46G G48A C49U, for which the yeast fitness is at most 0.5.

With C66U A70G, the yeast fitness came to 0.973.

A21G C34G G63A G67C: the yeast fitness was at most 0.5.

Consider U26A U32C A57C G67A A69U, for which the yeast fitness is at most 0.5.

In the case of G17A C34U A42U G51C C66U, the yeast fitness is at most 0.5.

For the variant A57C A69U, the yeast fitness came out at 0.605.

In the case of C31G C34U C46U G56A G63A, the yeast fitness was at most 0.5.

In the case of C11G A36U, the yeast fitness was at most 0.5.

For U19C A21C G39C C61U, the yeast fitness is at most 0.5.

Consider A21C C34G C46A, for which the yeast fitness was at most 0.5.

C11G U13G A21G A65G: the yeast fitness was at most 0.5.

In the case of C33U C60U, the yeast fitness came out at 0.629.

For C31G G38A U54A, the yeast fitness was at most 0.5.

Turning to U7A C11G C27U A37C G51C, the yeast fitness is at most 0.5.

For U3C C30G C62A, the yeast fitness is at most 0.5.

Consider A15G G17A C30A U47C, for which the yeast fitness is at most 0.5.

For the variant C24G A40C C49A A69U, the yeast fitness is 0.589.

With G9A G17U U35A G52A U59C C66A G67A, the yeast fitness was at most 0.5.

Regarding C4U C29A A36C A40U G51A, the yeast fitness came to 0.588.

As for C31U G58A C66U, the yeast fitness is 0.73.

Turning to U26A C49A, the yeast fitness turned out to be 0.637.

For C24U A43U U47G U53C, the yeast fitness was at most 0.5.

For the variant C24G A36C A65G A70C, the yeast fitness is at most 0.5.

Consider U7A C11U, for which the yeast fitness is 0.686.

For the variant G9A C11G U54C C55G G63C G67C, the yeast fitness is at most 0.5.

In the case of G25A A42G U59C, the yeast fitness was at most 0.5.

Turning to G18C U19A U28G A40C, the yeast fitness was at most 0.5.

Turning to C22U G23A C61A, the yeast fitness turned out to be 0.58.

For G12C U28C U59A, the yeast fitness amounted to 0.586.

For the variant C30A C55G A57C C62G G68C, the yeast fitness was 0.513.

Consider G25A C55G, for which the yeast fitness is 0.681.

Regarding C31A A37C G67A, the yeast fitness is at most 0.5.

Consider A20U A43G A57C U59A A65C, for which the yeast fitness is at most 0.5.

With C5G C55U A65C A70U, the yeast fitness is at most 0.5.

For the variant U3A C30U A43C, the yeast fitness is 0.554.

On to A15G C49G G56C, for which the yeast fitness is at most 0.5.

Consider G10A C11A A15C C24A, for which the yeast fitness is at most 0.5.

As to A36G G63C, the yeast fitness turned out to be 0.724.

For U2C U3C C34U C55A, the yeast fitness was at most 0.5.

As to U35A C61U, the yeast fitness was 0.765.

For G9A C31U A70C, the yeast fitness stood at 0.766.

Consider C11A G18C, for which the yeast fitness was at most 0.5.

With C11U G39C C55G, the yeast fitness was at most 0.5.

As for C11G C27U C33U C62G, the yeast fitness was at most 0.5.

As for G52A C62U G63A, the yeast fitness is at most 0.5.

For the variant G6C A21C C22G, the yeast fitness is at most 0.5.

Regarding U7A G10C C22U C27G G67A, the yeast fitness is at most 0.5.

U2A C24G G63C G67C A69U: the yeast fitness was at most 0.5.

For the variant G9A A21G C29G C34G A57U C62G, the yeast fitness was at most 0.5.

For the variant C5A A21C A43U C46G C61G, the yeast fitness was at most 0.5.

For the variant G18A C31G A40G C49U G52C, the yeast fitness stood at 0.618.

For A43U A65U, the yeast fitness came to 0.883.

Regarding C4A C11A A57G, the yeast fitness was at most 0.5.

For the variant C4A G17C G23C U53A, the yeast fitness was at most 0.5.

Regarding G10C C27G A42C C66U, the yeast fitness was found to be 0.534.

Take U13A U32C U54G C62U: the yeast fitness was at most 0.5.

Regarding C5G G56A U59G, the yeast fitness is at most 0.5.

On to C4A C11G U19G G56C, for which the yeast fitness was 0.528.

As for C4A A14G C30G A45G G52A G63A, the yeast fitness is at most 0.5.

With C4A U7A C11U C31U U59A, the yeast fitness was at most 0.5.

C55U G58A G67A: the yeast fitness amounted to 0.546.

As to U8G C24U C29G A45G C61U A65C G67A G68A, the yeast fitness stood at 0.568.

As for A21C G48C G56C, the yeast fitness was at most 0.5.

Consider C5U A20C G44C, for which the yeast fitness stood at 0.573.

In the case of G44C A45G G56A, the yeast fitness worked out at 1.01.

For G9A C11A A57G, the yeast fitness is at most 0.5.

As for C4A U7C A45C C61G, the yeast fitness is at most 0.5.

Consider C46A U64C, for which the yeast fitness was 0.986.

Consider U8G C24G G63C, for which the yeast fitness is at most 0.5.

As to G10C A37U A45G C66U, the yeast fitness is at most 0.5.

For the variant U13A A45C C60A, the yeast fitness was at most 0.5.

With U26A C30A A36U G52A G58A, the yeast fitness is at most 0.5.

Take A40G G58C: the yeast fitness came to 1.05.

On to C24G A36C C46U G52A, for which the yeast fitness came to 0.637.

For G9A C24G C30U A57G, the yeast fitness is at most 0.5.

On to C27G A42C A65C, for which the yeast fitness is at most 0.5.

Consider A15C U32G, for which the yeast fitness stood at 0.504.

On to U2C G38A U47A C55G C61U, for which the yeast fitness was at most 0.5.

Take C4A C5U A36G A42C: the yeast fitness is at most 0.5.

G51C C66A: the yeast fitness is at most 0.5.

Turning to C5U A14G C24U U32G A43G C66U, the yeast fitness is at most 0.5.

For the variant U13A G58C, the yeast fitness was determined as 0.853.

In the case of C11A U13A A20G G68C A69C, the yeast fitness was found to be 0.626.

Take A14U C30U C31A G63C: the yeast fitness was at most 0.5.
